The source made the active and inactive calls. No cut-off for these calls is given here.
Legend:
[1] = Inhibition of PLD in human A549 cells measured after 1 hr by amplex red phospholipase D assay; assay type: cell-based
[2] = target: Phospholipase D2 (Homo sapiens) (UniProt O14939); test: Inhibition of PLD2 (unknown origin) overexpressed in human A549 cells; assay type: cell-based
In short: (§1)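 A549 cells transfected with wild-type PLD1, PLD1 mutants (L425A, F614A, F789A) or PLD2, then compound-treated. PLD activity measured as [3H]phosphatidylbutanol formed in the presence of 1-butanol after [3H]myristic acid labeling, expressed as % of total lipid cpm. At least three independent experiments.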

A549 [3] = test: Inhibition of PLD1 L425A mutant (unknown origin) overexpressed in human A549 cells; assay type: cell-based; in short: as §1
NCI-H460 = test: Cytotoxicity against human NCI-H460 cells assessed as inhibition of cell growth incubated for 48 hrs by WST-1 assay; assay type: functional, cell-based; details: NCI-H460, 48 h
In short: (§2)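 WST-1 viability assay. Cells seeded at 5 × 10^3 per well and incubated 24 h at 37 °C, then exposed to drug for 48 h. Absorbance read at 450 nm, in triplicate. IC50 taken as the concentration giving 50% growth inhibition versus control.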

[4] = Cytotoxicity against human HCC15 cells assessed as inhibition of cell growth incubated for 48 hrs by WST-1 assay; assay type: functional, cell-based; details: HCC15, 48 h; in short: as §2
A549 [5] = test: Induction of apoptosis in human A549 cells measured up to 48 hrs in presence of gemcitabine by Annexin V-FITC and PI staining based flow cytometry analysis; assay type: functional, cell-based
In short: (§3)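 A549 cells given compound, gemcitabine, or both. Apoptosis assessed by PI staining, annexin V flow cytometry, cleaved PARP immunoblot, and caspase-3 activity. For caspase-3: drugs at 10 μM for 48 h, then 1 μM NucView 488 substrate for 30 min, with 1 μM Hoechst 33342, read by plate fluorescence.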

A549 [6] = test: Induction of apoptosis in human A549 cells assessed as increase in cleaved PARP activity measured up to 48 hrs in presence of gemcitabine by flow cytometry analysis; assay type: functional, cell-based; in short: as §3
[7] = target: T1, Phospholipase D1 (Mus musculus) (UniProt Q9Z280); test: In vivo inhibition of PLD1 in male C57BL/6 mouse allografted with mouse Lewis lung carcinoma cell line assessed as reduction in CD24 expression at 10 mg/kg, po by immunofluorescence analysis; assay type: functional, organism-based
T1 sequence (whole entry): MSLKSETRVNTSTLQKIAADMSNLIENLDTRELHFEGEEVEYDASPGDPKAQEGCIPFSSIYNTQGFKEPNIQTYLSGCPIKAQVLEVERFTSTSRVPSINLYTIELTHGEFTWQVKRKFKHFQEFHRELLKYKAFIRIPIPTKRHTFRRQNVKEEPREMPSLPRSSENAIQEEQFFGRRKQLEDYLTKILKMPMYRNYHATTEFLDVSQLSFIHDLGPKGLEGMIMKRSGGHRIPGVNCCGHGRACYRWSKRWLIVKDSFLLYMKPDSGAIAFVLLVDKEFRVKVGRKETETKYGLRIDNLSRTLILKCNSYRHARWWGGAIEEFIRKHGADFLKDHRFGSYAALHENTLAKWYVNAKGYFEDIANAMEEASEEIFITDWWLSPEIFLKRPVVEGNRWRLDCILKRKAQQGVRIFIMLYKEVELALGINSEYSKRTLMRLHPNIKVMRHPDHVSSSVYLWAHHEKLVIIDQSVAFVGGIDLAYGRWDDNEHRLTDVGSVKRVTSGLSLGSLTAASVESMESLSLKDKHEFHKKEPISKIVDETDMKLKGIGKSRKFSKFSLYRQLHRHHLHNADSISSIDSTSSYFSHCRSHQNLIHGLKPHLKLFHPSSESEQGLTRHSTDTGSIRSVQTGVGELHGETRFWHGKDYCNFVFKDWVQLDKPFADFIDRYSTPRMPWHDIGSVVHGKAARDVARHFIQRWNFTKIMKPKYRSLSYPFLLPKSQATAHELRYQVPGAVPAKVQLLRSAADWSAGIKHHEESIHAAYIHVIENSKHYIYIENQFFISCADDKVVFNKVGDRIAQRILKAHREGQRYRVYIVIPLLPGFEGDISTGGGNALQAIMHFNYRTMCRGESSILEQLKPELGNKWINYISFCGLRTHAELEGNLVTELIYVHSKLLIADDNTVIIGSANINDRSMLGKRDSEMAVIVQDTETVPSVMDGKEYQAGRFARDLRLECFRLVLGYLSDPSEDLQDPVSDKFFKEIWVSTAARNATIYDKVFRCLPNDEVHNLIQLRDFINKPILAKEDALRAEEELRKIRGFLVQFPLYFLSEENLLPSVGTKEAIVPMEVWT

[8] = test system: Lewis lung carcinoma cell line; test: Antitumor activity against mouse Lewis lung carcinoma cell line allografted in […] male C57BL/6 mouse model assessed as suppression of tumor formation at 10 mg/kg, po measured every other day for 3 weeks; assay type: functional, organism-based
A549 [9] = test: Synergistic antiproliferative activity against human A549 cells assessed as reduction in cell proliferation measured up to 48 hrs in presence of gemcitabine by IncuCyte real-time imaging

Chain of Phospholipase D2 (Homo sapiens) (O14939 whole entry): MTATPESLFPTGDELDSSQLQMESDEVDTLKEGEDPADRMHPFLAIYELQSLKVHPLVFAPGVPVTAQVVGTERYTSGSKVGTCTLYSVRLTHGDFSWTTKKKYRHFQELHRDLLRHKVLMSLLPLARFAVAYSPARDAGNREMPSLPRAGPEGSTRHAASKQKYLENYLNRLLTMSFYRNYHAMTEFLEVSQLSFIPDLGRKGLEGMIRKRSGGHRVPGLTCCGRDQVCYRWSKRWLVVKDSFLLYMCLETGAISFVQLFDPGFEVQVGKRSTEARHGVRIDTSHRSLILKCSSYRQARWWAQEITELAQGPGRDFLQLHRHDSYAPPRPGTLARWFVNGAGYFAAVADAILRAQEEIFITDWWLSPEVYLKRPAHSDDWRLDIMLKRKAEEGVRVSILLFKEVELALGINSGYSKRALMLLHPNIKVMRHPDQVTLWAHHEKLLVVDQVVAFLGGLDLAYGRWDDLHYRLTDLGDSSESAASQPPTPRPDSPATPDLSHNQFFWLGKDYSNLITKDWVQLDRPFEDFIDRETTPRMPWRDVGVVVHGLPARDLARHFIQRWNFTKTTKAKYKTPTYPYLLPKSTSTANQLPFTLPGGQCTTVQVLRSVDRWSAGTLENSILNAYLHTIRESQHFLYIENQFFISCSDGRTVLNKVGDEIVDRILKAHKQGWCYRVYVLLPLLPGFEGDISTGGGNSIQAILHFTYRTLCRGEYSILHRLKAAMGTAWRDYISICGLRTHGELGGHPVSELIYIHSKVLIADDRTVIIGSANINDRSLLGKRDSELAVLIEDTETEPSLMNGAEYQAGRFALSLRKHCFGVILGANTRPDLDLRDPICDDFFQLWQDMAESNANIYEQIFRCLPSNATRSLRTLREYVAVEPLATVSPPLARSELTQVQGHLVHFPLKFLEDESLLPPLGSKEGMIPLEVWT

For `O=C(CCc1c[nH]c2ccccc12)Nc1cc(C(F)(F)F)cc(C(F)(F)F)c1`, the IC50 [1] was 1.97 µM, the inhibition [2] was “inactive” and the inhibition (A549 [3]) was “Active”. The IC50 (NCI-H460) was 24.9 µM, the IC50 [4] was 21.4 µM and the Activity (A549 [5]) was “Active”. For the same compound, the Activity (A549 [6]) was “Active”, the inhibition [7] was “Active” and the Activity [8] was “Active”. The Activity (A549 [9]) was “Active”.

From ChEMBL document CHEMBL6134796, “Development and Evaluation of Indole-Based Phospholipase D Inhibitors for Lung Cancer Immunotherapy” (J Med Chem, 2025)
